# Columns and labels:
# [1] = molecular target: T1, Intercellular adhesion molecule 1 (Homo sapiens, UniProt P05362); experiment: In vitro inhibitory potency compared to TNF-alpha induced Intercellular adhesion molecule-1 in human endothelial cells (ELISA assay); assay type: cell-based, Endothelial cell
# Summary of the method: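 Primary HUVECs seeded at 5 × 10^4 cells/mL in EBM/2% FBS with supplements. After 24 h of compound at 37 °C, TNFα was added to 5 ng/mL final for 6 h at 37 °C. Cell-surface ICAM-1 was detected with a mouse monoclonal antibody, then HRP anti-mouse IgG and OPD, with absorbance at 490 nm. Triplicate determinations.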
# [2] = molecular target: T2, E-selectin (Homo sapiens, UniProt P16581); experiment: In vitro inhibitory potency compared to IL1-beta induced Selectin E in human endothelial cells (ELISA assay); assay type: cell-based, Endothelial cell
# T2 sequence (P16581 whole entry): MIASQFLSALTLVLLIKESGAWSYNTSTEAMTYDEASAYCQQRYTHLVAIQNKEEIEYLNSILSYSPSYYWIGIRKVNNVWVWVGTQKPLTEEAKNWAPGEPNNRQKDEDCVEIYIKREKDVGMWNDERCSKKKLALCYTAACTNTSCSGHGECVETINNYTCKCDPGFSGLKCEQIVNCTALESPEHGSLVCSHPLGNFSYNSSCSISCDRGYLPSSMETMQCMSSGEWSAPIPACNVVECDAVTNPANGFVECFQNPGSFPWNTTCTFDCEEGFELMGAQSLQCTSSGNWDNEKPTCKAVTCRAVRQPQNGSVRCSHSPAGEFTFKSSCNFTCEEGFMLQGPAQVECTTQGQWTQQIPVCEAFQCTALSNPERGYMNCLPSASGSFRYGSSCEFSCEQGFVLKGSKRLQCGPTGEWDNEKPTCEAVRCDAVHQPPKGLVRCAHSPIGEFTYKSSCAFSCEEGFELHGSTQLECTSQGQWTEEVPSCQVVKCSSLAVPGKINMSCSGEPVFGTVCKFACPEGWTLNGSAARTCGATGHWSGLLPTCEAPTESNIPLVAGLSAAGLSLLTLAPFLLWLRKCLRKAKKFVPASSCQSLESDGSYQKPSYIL
# Summary of the method: (§1)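 Whole-cell ELISA on primary HUVECs plated at 5 × 10^4 cells/mL in EBM/2% FBS with growth supplements. Compound preincubated 24 h at 37 °C, then inducer added (TNFα at 5 ng/mL final, or IL-1β or PMA in its place) for 6 h at 37 °C. Mouse monoclonal anti-E-selectin, anti-ICAM-1 or anti-VCAM-1 was applied overnight at 4 °C, then HRP anti-mouse IgG. Detection with OPD, A490. Triplicate assays.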
# [3] = molecular target: T1, Intercellular adhesion molecule 1; experiment: Inhibition of intercellular adhesion molecule-1 (ICAM1) in human endothelial cells; assay type: cell-based, Endothelial cell; summary of the method: as §1
# [4] = molecular target: T1, Intercellular adhesion molecule 1; experiment: In vitro inhibitory potency compared to PMA induced Intercellular adhesion molecule-1 in human endothelial cells (ELISA assay); assay type: cell-based, Endothelial cell; summary of the method: as §1
# [5] = molecular target: T2, E-selectin; experiment: Inhibition of selectin E in human endothelial cells; assay type: cell-based, Endothelial cell; summary of the method: as §1
# [6] = molecular target: T3, E-selectin (Homo sapiens) (UniProt P16581); experiment: In vitro inhibitory potency compared to PMA induced Selectin E expression in human endothelial cells (ELISA assay) at 1 uM; assay type: cell-based; conditions: Endothelial cell
# T3 sequence (whole entry): T2 sequence (P16581 whole entry)
# Summary of the method: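 HUVEC whole-cell ELISA with PMA substituted for TNFα as inducer. Compound preincubated 24 h at 37 °C, then 6 h induction at 37 °C. E-selectin detected with mouse monoclonal antibody and HRP anti-mouse IgG, OPD development, A490. Value given as percent inhibition at a single concentration of 1 µM.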
# [7] = molecular target: T2, E-selectin; experiment: In vitro inhibitory potency compared to TNF-alpha induced Selectin E in human endothelial cells (ELISA assay); assay type: cell-based, Endothelial cell; summary of the method: as §1
# [8] = molecular target: T1, Intercellular adhesion molecule 1; experiment: In vitro inhibitory potency compared to IL1-beta induced Intercellular adhesion molecule-1 in human endothelial cells (ELISA assay); assay type: cell-based, Endothelial cell
# Summary of the method: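 Primary HUVECs seeded at 5 × 10^4 cells/mL in EBM/2% FBS with EGF, bovine brain extract and gentamicin. Compound added next day for 24 h at 37 °C, then inducer (IL-1β or PMA, level not stated) for 6 h at 37 °C. Whole-cell ELISA used mouse monoclonal anti-ICAM-1 or anti-VCAM-1, HRP donkey anti-mouse IgG and OPD, read at 490 nm. Run in triplicate.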
# [9] = Solubility in pH 7.4 buffer.; assay type: physicochemical
# [10] = tested on: Mus musculus; experiment: Efficacy in serum sICAM-1 at 30 mg/kg of oral dosing in an inhaled allergen-induced cell influx in mice.; assay type: functional
# Summary of the method: (§2)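 Mouse inhaled-allergen model. Compounds or vehicle (0.2% methylcellulose) given orally 18 h and 1 h before the first of two allergen inhalations. Lungs lavaged 24-27 h after the first inhalation. Read-outs were lavage cell count (no./µL), neutrophil and eosinophil percentages, and soluble ICAM-1 in serum and BAL 24 h after antigen. Values are mean ± SE.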
# [11] = tested on: Mus musculus; experiment: Efficacy in lavage cells at 30 mg/kg of oral dosing in an inhaled allergen-induced cell influx in mice.; assay type: functional; summary of the method: as §2
# [12] = tested on: Mus musculus; experiment: Efficacy in lBAL sICAM-1 at 30 mg/kg of oral dosing in an inhaled allergen-induced cell influx in mice.; assay type: functional; summary of the method: as §2
# [13] = tested on: Mus musculus; experiment: % Efficacy in neutrophils at 30 mg/kg of oral dosing in an inhaled allergen-induced cell influx in mice.; assay type: functional; summary of the method: as §2
# [14] = tested on: Mus musculus; experiment: % Efficacy in eosinophils at 30 mg/kg of oral dosing in an inhaled allergen-induced cell influx in mice.; assay type: functional, Eosinophil; summary of the method: as §2
# [15] = Solubility in pH 7.4 buffer; assay type: physicochemical
# T1 sequence (P05362 whole entry): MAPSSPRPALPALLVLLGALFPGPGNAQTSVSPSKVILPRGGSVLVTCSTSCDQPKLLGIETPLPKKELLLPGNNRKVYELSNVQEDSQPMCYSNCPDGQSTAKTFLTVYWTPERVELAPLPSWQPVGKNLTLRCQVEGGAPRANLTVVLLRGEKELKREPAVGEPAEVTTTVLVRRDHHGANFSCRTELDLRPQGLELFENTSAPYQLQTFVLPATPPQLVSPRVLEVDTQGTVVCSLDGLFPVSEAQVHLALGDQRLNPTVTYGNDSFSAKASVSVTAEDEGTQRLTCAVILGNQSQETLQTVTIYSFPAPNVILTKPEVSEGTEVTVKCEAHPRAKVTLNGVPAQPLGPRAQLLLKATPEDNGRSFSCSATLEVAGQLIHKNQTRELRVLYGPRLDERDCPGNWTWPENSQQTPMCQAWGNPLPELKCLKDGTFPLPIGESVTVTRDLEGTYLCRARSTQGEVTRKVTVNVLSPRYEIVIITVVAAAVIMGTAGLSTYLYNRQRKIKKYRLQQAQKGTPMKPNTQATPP
structure (smiles),measurement,setting,value
CNC(=O)c1cc2c(Oc3ccc(COCCOCCOC)cc3)cncc2s1,IC50,[1],5 nM
same,IC50,[2],5 nM
same,IC50,[3],5 nM
same,IC50,[4],5 nM
same,IC50,[5],6 nM
same,inhibition,[6],46%
same,IC50,[7],4 nM
same,IC50,[8],2 nM
COCc1ccc(Oc2cncc3sc(C(N)=O)cc23)cc1,IC50,[3],16 nM
same,solubility,[9],6.2 µg/mL
same,IC50,[5],16 nM
CNC(=O)c1cc2c(Oc3ccc(C(F)(F)F)cc3)cncc2s1,Efficacy,[10],19.6 µg/mL
same,Efficacy,[11],107 number ul-1
same,Efficacy,[12],1.89 µg/mL
same,Efficacy,[13],48%
same,Efficacy,[14],10%
NC(=O)c1cc2c(Oc3ccc(C(O)CO)cc3)cncc2s1 (stereo not drawn),IC50,[3],680 nM
same,solubility,[9],15.3 µg/mL
same,IC50,[5],670 nM
CNC(=O)c1cc2c(Oc3ccc(COCCOC)cc3)cncc2s1,IC50,[3],8 nM
same,solubility,[9],25.7 µg/mL
same,IC50,[5],7 nM
NC(=O)c1cc2c(Oc3ccc(CO)cc3)cncc2s1,solubility,[15],6.9 µg/mL

# Reference: ChEMBL document CHEMBL1134459 (J Med Chem, 2001)
